22 molecules from ChEMBL document CHEMBL2057135, “Synthesis, antitubercular and antimicrobial evaluation of 3-(4-chlorophenyl)-4-substituted pyrazole derivatives” (2012) can be followed below.

In brackets after ≈: the same amount, converted by molar mass.

What all share (assay type): functional
For one assay, the system named is Pichia kudriavzevii. Nature of the assay: Antifungal activity against Candida krusei KCCM 11655 after 1 day. As to conditions: KCCM 11655, 24 h.
The next assay concerns Cryptococcus neoformans. Nature of the assay: Antifungal activity against Cryptococcus neoformans KCCM 50564 after 1 day. To be noted: KCCM 50564, 24 h.
The subject of another assay is Aspergillus niger. Nature of the assay: Antifungal activity against Aspergillus niger KCTC 1231 after 2 days. To be noted: KCTC 1231, 48 h.
For the next assay, the system named is Aspergillus flavus. The assay can be described thus: Antifungal activity against Aspergillus flavus KCCM 11899 after 2 days. As to conditions: KCCM 11899, 48 h.
The next assay has as its system Escherichia coli. Nature of the assay: Antibacterial activity against Escherichia coli ATCC 25922.
For a further assay, the system named is Staphylococcus aureus. The assay can be described thus: Antibacterial activity against Staphylococcus aureus ATCC 29213.
Assay [1] deals with Mycobacterium tuberculosis. The assay can be described thus: Antitubercular activity against Mycobacterium tuberculosis H37Rv ATCC 27294 after 7 days by BACTEC method. As to conditions: H37Rv ATCC 27294, 168 h. The method, boiled down:
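Screened in vitro against M. tuberculosis H37Rv in a modified BACTEC 460 radiometric system. Test compound stocks were made at 1 mg/ml in DMSO and filter-sterilised through 0.22 µm PTFE filters. MIC was read, with rifampin as the reference agent.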

The term MIC denotes the least concentration at which growth counts as inhibited. The low end stands for greater potency, the high end for weaker potency. As for `O=C(NN1C(=O)CSC1c1ccccc1Cl)c1cc(-c2ccc(Cl)cc2)n[nH]1` (racemic), the MIC was 12.5 µg/mL (≈ 28.8 µM) in the assay on Pichia kudriavzevii; 1.6 µg/mL (≈ 3.69 µM) against Cryptococcus neoformans; 25 µg/mL (≈ 57.7 µM) against Aspergillus niger; 50 µg/mL (≈ 115 µM) against Aspergillus flavus; 0.048 µg/mL (≈ 0.111 µM) in the assay on Escherichia coli; 0.02 µg/mL (≈ 0.0462 µM) against Staphylococcus aureus. Also, 0.5 µg/mL (≈ 1.15 µM) was the least that counted as inhibitory in assay [1] (MIC).

Consider `O=C(NN1C(=O)[C@H](Cl)[C@H]1c1ccccc1Cl)c1cc(-c2ccc(Cl)cc2)n[nH]1` (racemic), for which the MIC against Pichia kudriavzevii was found to be 1.6 µg/mL (≈ 3.67 µM); in the assay with Cryptococcus neoformans, 6.3 µg/mL (≈ 14.5 µM); in the assay on Aspergillus niger, 12.5 µg/mL (≈ 28.7 µM); against Aspergillus flavus, 12.5 µg/mL (≈ 28.7 µM); against Escherichia coli, 0.031 µg/mL (≈ 0.0712 µM); against Staphylococcus aureus, 0.034 µg/mL (≈ 0.078 µM). Inhibition of growth in assay [1] (MIC) required 0.55 µg/mL (≈ 1.26 µM).

For `COc1ccc([C@@H]2[C@@H](Cl)C(=O)N2NC(=O)c2cc(-c3ccc(Cl)cc3)n[nH]2)cc1OC` (racemic), the MIC in the assay on Pichia kudriavzevii was 12.5 µg/mL (≈ 27.1 µM); with Cryptococcus neoformans, 3.2 µg/mL (≈ 6.94 µM); against Aspergillus niger, 12.5 µg/mL (≈ 27.1 µM); in the assay with Aspergillus flavus, 6.3 µg/mL (≈ 13.7 µM); in the assay with Escherichia coli, 0.5 µg/mL (≈ 1.08 µM); in the assay on Staphylococcus aureus, 0.05 µg/mL (≈ 0.108 µM). The molecule also came in with an MIC in assay [1] of 1.15 µg/mL (≈ 2.49 µM).

Turning to `O=C(NN1C(=O)CSC1c1ccc(Cl)cc1)c1cc(-c2ccc(Cl)cc2)n[nH]1` (racemic), the MIC was 25 µg/mL (≈ 57.7 µM) in the assay on Pichia kudriavzevii; 12.5 µg/mL (≈ 28.8 µM) in the assay with Cryptococcus neoformans; 12.5 µg/mL (≈ 28.8 µM) against Aspergillus niger; 6.3 µg/mL (≈ 14.5 µM) in the assay with Aspergillus flavus; 0.022 µg/mL (≈ 0.0508 µM) with Escherichia coli; 0.048 µg/mL (≈ 0.111 µM) in the assay with Staphylococcus aureus. Besides, the MIC in assay [1] worked out at 1.15 µg/mL (≈ 2.65 µM).

Turning to `O=C(N/N=C/c1ccccc1[N+](=O)[O-])c1cc(-c2ccc(Cl)cc2)n[nH]1`, the MIC against Pichia kudriavzevii amounted to 100 µg/mL (≈ 270 µM); with Cryptococcus neoformans, 1.6 µg/mL (≈ 4.33 µM); with Aspergillus niger, 3.2 µg/mL (≈ 8.65 µM); with Aspergillus flavus, 25 µg/mL (≈ 67.6 µM); against Escherichia coli, 8 µg/mL (≈ 21.6 µM); with Staphylococcus aureus, 8 µg/mL (≈ 21.6 µM). The molecule also registered an MIC in assay [1] of over 5 µg/mL.

As for `O=C(O)c1cn(C2CC2)c2cc(N3CCNCC3)c(F)cc2c1=O` [CIPROFLOXACIN], the MIC against Staphylococcus aureus stood at 0.25 µg/mL (≈ 0.754 µM).

For `OC(Cn1cncn1)(Cn1cncn1)c1ccc(F)cc1F` [FLUCONAZOLE], the MIC against Pichia kudriavzevii is 25 µg/mL (≈ 81.6 µM); in the assay on Cryptococcus neoformans it was 6.3 µg/mL (≈ 20.6 µM); in the assay on Aspergillus niger, 6.3 µg/mL (≈ 20.6 µM); against Aspergillus flavus, 25 µg/mL (≈ 81.6 µM).

As for `O=C(NN1C(=O)[C@H](Cl)[C@H]1c1ccccc1[N+](=O)[O-])c1cc(-c2ccc(Cl)cc2)n[nH]1` (racemic), the MIC is 12.5 µg/mL (≈ 28 µM) against Pichia kudriavzevii; 50 µg/mL (≈ 112 µM) against Cryptococcus neoformans; 100 µg/mL (≈ 224 µM) with Aspergillus niger; 50 µg/mL (≈ 112 µM) against Aspergillus flavus; 0.5 µg/mL (≈ 1.12 µM) with Escherichia coli; 6 µg/mL (≈ 13.4 µM) with Staphylococcus aureus. In addition, 1.9 µg/mL (≈ 4.26 µM) was the least that counted as inhibitory in assay [1] (MIC).

Regarding `O=C(NN1C(=O)CSC1c1ccccc1O)c1cc(-c2ccc(Cl)cc2)n[nH]1` (racemic), the MIC against Pichia kudriavzevii came to 12.5 µg/mL (≈ 30.1 µM); against Cryptococcus neoformans, 6.3 µg/mL (≈ 15.2 µM); against Aspergillus niger it was 6.3 µg/mL (≈ 15.2 µM); in the assay on Aspergillus flavus, 12.5 µg/mL (≈ 30.1 µM); against Escherichia coli, 0.028 µg/mL (≈ 0.0675 µM); in the assay with Staphylococcus aureus, 0.06 µg/mL (≈ 0.145 µM). This molecule also had an MIC in assay [1] of 0.5 µg/mL (≈ 1.21 µM).

For the molecule `O=C(NN1C(=O)CSC1c1ccccc1)c1cc(-c2ccc(Cl)cc2)n[nH]1` (racemic), the minimum inhibitory concentration (MIC) against Pichia kudriavzevii turned out to be 50 µg/mL (≈ 125 µM); against Cryptococcus neoformans, 12.5 µg/mL (≈ 31.3 µM); in the assay on Aspergillus niger, 25 µg/mL (≈ 62.7 µM); with Aspergillus flavus, 12.5 µg/mL (≈ 31.3 µM); in the assay with Escherichia coli, 0.28 µg/mL (≈ 0.702 µM); against Staphylococcus aureus, 0.91 µg/mL (≈ 2.28 µM). Also, the lowest concentration to inhibit growth in assay [1] (MIC) was 3.15 µg/mL (≈ 7.9 µM).

With `COc1cc(C2SCC(=O)N2NC(=O)c2cc(-c3ccc(Cl)cc3)n[nH]2)ccc1O` (racemic), the MIC in the assay with Pichia kudriavzevii stood at 12.5 µg/mL (≈ 28.1 µM); with Cryptococcus neoformans, 1.6 µg/mL (≈ 3.6 µM); against Aspergillus niger, 1.6 µg/mL (≈ 3.6 µM); in the assay on Aspergillus flavus it was 12.5 µg/mL (≈ 28.1 µM); in the assay with Escherichia coli it was 0.05 µg/mL (≈ 0.112 µM); in the assay on Staphylococcus aureus, 0.15 µg/mL (≈ 0.337 µM). Further, 0.65 µg/mL (≈ 1.46 µM) was the least that counted as inhibitory in assay [1] (MIC).

Consider `O=C(N/N=C/c1ccccc1O)c1cc(-c2ccc(Cl)cc2)n[nH]1`, for which the MIC in the assay on Pichia kudriavzevii was determined as 50 µg/mL (≈ 147 µM); in the assay with Cryptococcus neoformans, 25 µg/mL (≈ 73.4 µM); in the assay on Aspergillus niger it was 100 µg/mL (≈ 293 µM); with Aspergillus flavus, 6.3 µg/mL (≈ 18.5 µM); in the assay on Escherichia coli it was 0.015 µg/mL (≈ 0.044 µM); with Staphylococcus aureus it was 0.4 µg/mL (≈ 1.17 µM). Further, 1.1 µg/mL (≈ 3.23 µM) was the least that counted as inhibitory in assay [1] (MIC).

For `COc1cc([C@@H]2[C@@H](Cl)C(=O)N2NC(=O)c2cc(-c3ccc(Cl)cc3)n[nH]2)ccc1O` (racemic), the MIC was found to be 1.6 µg/mL (≈ 3.58 µM) with Pichia kudriavzevii; 12.5 µg/mL (≈ 27.9 µM) in the assay on Cryptococcus neoformans; 3.2 µg/mL (≈ 7.15 µM) in the assay on Aspergillus niger; 25 µg/mL (≈ 55.9 µM) against Aspergillus flavus; 0.025 µg/mL (≈ 0.0559 µM) in the assay with Escherichia coli; 0.125 µg/mL (≈ 0.279 µM) in the assay with Staphylococcus aureus. Moreover, in assay [1], the MIC was 0.6 µg/mL (≈ 1.34 µM).

With `O=C(NN1C(=O)[C@H](Cl)[C@H]1c1ccc(O)cc1)c1cc(-c2ccc(Cl)cc2)n[nH]1` (racemic), the MIC in the assay with Pichia kudriavzevii is 25 µg/mL (≈ 59.9 µM); against Cryptococcus neoformans, 3.2 µg/mL (≈ 7.67 µM); in the assay on Aspergillus niger, 1.6 µg/mL (≈ 3.83 µM); against Aspergillus flavus it was 12.5 µg/mL (≈ 30 µM); against Escherichia coli it was 0.01 µg/mL (≈ 0.024 µM); with Staphylococcus aureus it was 0.04 µg/mL (≈ 0.0959 µM). This molecule also had an MIC in assay [1] of 0.6 µg/mL (≈ 1.44 µM).

As for `O=C(NN1C(=O)CSC1c1cccc([N+](=O)[O-])c1)c1cc(-c2ccc(Cl)cc2)n[nH]1` (racemic), the MIC stood at 50 µg/mL (≈ 113 µM) in the assay with Pichia kudriavzevii; 100 µg/mL (≈ 225 µM) with Cryptococcus neoformans; 25 µg/mL (≈ 56.3 µM) with Aspergillus niger; 100 µg/mL (≈ 225 µM) against Aspergillus flavus; 0.6 µg/mL (≈ 1.35 µM) against Escherichia coli; 8 µg/mL (≈ 18 µM) with Staphylococcus aureus. In assay [1], this molecule registered an MIC of 2 µg/mL (≈ 4.51 µM).

With `O=C(NN1C(=O)CSC1c1ccccc1[N+](=O)[O-])c1cc(-c2ccc(Cl)cc2)n[nH]1` (racemic), the MIC was 25 µg/mL (≈ 56.3 µM) with Pichia kudriavzevii; 3.2 µg/mL (≈ 7.21 µM) against Cryptococcus neoformans; 50 µg/mL (≈ 113 µM) in the assay with Aspergillus niger; 50 µg/mL (≈ 113 µM) with Aspergillus flavus; 0.1 µg/mL (≈ 0.225 µM) in the assay with Escherichia coli; 2 µg/mL (≈ 4.51 µM) in the assay with Staphylococcus aureus. It took 4 µg/mL (≈ 9.01 µM) to inhibit growth in assay [1] (MIC).

`COc1ccc(/C=N/NC(=O)c2cc(-c3ccc(Cl)cc3)n[nH]2)cc1OC`: the MIC stood at 50 µg/mL (≈ 130 µM) in the assay on Pichia kudriavzevii; 12.5 µg/mL (≈ 32.5 µM) with Cryptococcus neoformans; 25 µg/mL (≈ 65 µM) against Aspergillus niger; 12.5 µg/mL (≈ 32.5 µM) in the assay on Aspergillus flavus; 4 µg/mL (≈ 10.4 µM) against Escherichia coli; 0.25 µg/mL (≈ 0.65 µM) in the assay with Staphylococcus aureus. Moreover, the MIC in assay [1] amounted to 0.37 µg/mL (≈ 0.961 µM).

Regarding `CO[C@H]1/C=C/O[C@@]2(C)Oc3c(C)c(O)c4c(O)c(c(/C=N/N5CCN(C)CC5)c(O)c4c3C2=O)NC(=O)/C(C)=C\C=C\[C@H](C)[C@H](O)[C@@H](C)[C@@H](O)[C@@H](C)[C@H](OC(C)=O)[C@@H]1C` [RIFAMPIN], the MIC in assay [1] was 0.125 µg/mL (≈ 0.152 µM).

Take `O=C(N/N=C/c1cccc([N+](=O)[O-])c1)c1cc(-c2ccc(Cl)cc2)n[nH]1`: the MIC with Pichia kudriavzevii was 25 µg/mL (≈ 67.6 µM); in the assay on Cryptococcus neoformans, 1.6 µg/mL (≈ 4.33 µM); in the assay with Aspergillus niger it was 25 µg/mL (≈ 67.6 µM); in the assay with Aspergillus flavus it was 12.5 µg/mL (≈ 33.8 µM); against Escherichia coli, 0.13 µg/mL (≈ 0.352 µM); in the assay on Staphylococcus aureus it was 1.5 µg/mL (≈ 4.06 µM). Besides, in assay [1], the MIC is over 5 µg/mL.

Consider `O=C(N/N=C/c1ccccc1)c1cc(-c2ccc(Cl)cc2)n[nH]1`, for which the MIC against Pichia kudriavzevii was found to be 12.5 µg/mL (≈ 38.5 µM); in the assay on Cryptococcus neoformans it was 1.6 µg/mL (≈ 4.93 µM); in the assay with Aspergillus niger, 50 µg/mL (≈ 154 µM); in the assay on Aspergillus flavus, 3.2 µg/mL (≈ 9.85 µM); with Escherichia coli, 1 µg/mL (≈ 3.08 µM); in the assay with Staphylococcus aureus it was 4 µg/mL (≈ 12.3 µM). Besides, the MIC in assay [1] was over 5 µg/mL.

Regarding `Nc1nc(=O)[nH]cc1F` [FLUCYTOSINE], the MIC stood at 6.3 µg/mL (≈ 48.8 µM) in the assay with Pichia kudriavzevii, 6.3 µg/mL (≈ 48.8 µM) against Cryptococcus neoformans, 6.3 µg/mL (≈ 48.8 µM) in the assay with Aspergillus niger and 25 µg/mL (≈ 194 µM) in the assay on Aspergillus flavus.

Turning to `COc1c(N2C[C@@H]3CCCN[C@@H]3C2)c(F)cc2c(=O)c(C(=O)O)cn(C3CC3)c12` [MOXIFLOXACIN], the results for the MIC in the assay on Escherichia coli and against Staphylococcus aureus were 0.015 µg/mL (≈ 0.0374 µM) and 0.06 µg/mL (≈ 0.149 µM), respectively.
